In ChEMBL document CHEMBL2412970, “Synthesis and anticancer activity of 2,4-disubstituted furo[3,2-b]indole derivatives” (Eur J Med Chem, 2013):
Active and inactive are the calls of the source. No cut-off for these calls is given here.

Assays:
A498 [1] = test: Induction of apoptosis in human A498 cells assessed as late apoptotic cells at 0.5 uM after 36 hrs by AnnexinV/FITC-propidium iodide staining-based flow cytometry (reference value: 9.6%); type: functional
In short: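 Flow cytometry with annexin V-FITC/PI double labeling of A498 cells treated for 12, 24, 36 or 48 h; untreated cells served as the 0 h control. Stained in binding buffer for 15 min at room temperature in the dark, with more binding buffer added just before analysis. Annexin V+/PI− (Q4) counted as early apoptotic and annexin V+/PI+ (Q2) as late apoptotic.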

A498 [2] = test: Induction of apoptosis in human A498 cells assessed as early apoptotic cells at 0.5 uM after 36 hrs by AnnexinV/FITC-propidium iodide staining-based flow cytometry (reference value: 3.9%); type: functional
A498 [3] = test: Induction of apoptosis in human A498 cells assessed as early apoptotic cells at 0.5 uM after 12 hrs by AnnexinV/FITC-propidium iodide staining-based flow cytometry (reference value: 3.9%); type: functional
A498 [4] = test: Cytotoxicity against human A498 cells assessed as cell rounding at 0.5 uM after 24 hrs by phase contrast microscopy; type: functional, cell-based
In short: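 A498 cells were plated at 5 × 10⁵ per well and exposed to 0.5 µM for 24 h. Cell rounding and shrinkage were scored by microscopy against untreated control cells.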

A498 [5] = test: Cytotoxicity against human A498 cells assessed as reduction in cell viability at 0.25 uM after 48 hrs by MTT assay relative to control; type: functional
SN12C = test: Cytotoxicity against human SN12C cells after 48 hrs by sulforhodamine B assay; type: functional
OVCAR-4 = test: Cytotoxicity against human OVCAR4 cells after 48 hrs by sulforhodamine B assay; type: functional; conditions: OVCAR-4, 48 h
IGROV-1 = test: Cytotoxicity against human IGROV1 cells after 48 hrs by sulforhodamine B assay; type: functional; conditions: IGROV-1, 48 h
MDA-MB-435 = test: Cytotoxicity against human MDA-MB-435 cells after 48 hrs by sulforhodamine B assay; type: functional; conditions: MDA-MB-435, 48 h
SNB-19 = test: Cytotoxicity against human SNB19 cells after 48 hrs by sulforhodamine B assay; type: functional; conditions: SNB-19, 48 h
SF-539 = test: Cytotoxicity against human SF539 cells after 48 hrs by sulforhodamine B assay; type: functional; conditions: SF-539, 48 h
HCC 2998 = test: Cytotoxicity against human HCC2998 cells after 48 hrs by sulforhodamine B assay; type: functional; conditions: HCC 2998, 48 h
NCI-H522 = test: Cytotoxicity against human NCI-H522 cells after 48 hrs by sulforhodamine B assay; type: functional; conditions: NCI-H522, 48 h
A549 = test: Cytotoxicity against human A549/ATCC cells after 48 hrs by sulforhodamine B assay; type: functional; conditions: A549, 48 h
A498 [6] = test: Cell cycle arrest in human A498 cells assessed as accumulation at S phase at 0.5 uM after 36 hrs by propidium iodide staining-based flow cytometry (reference value: 15.92 +/- 0.03%); type: functional
A498 [7] = test: Cell cycle arrest in human A498 cells assessed as accumulation at S phase at 0.5 uM after 24 hrs by propidium iodide staining-based flow cytometry (reference value: 15.92 +/- 0.03%); type: functional
A498 [8] = test: Cell cycle arrest in human A498 cells assessed as accumulation at sub-G1 phase at 0.5 uM after 48 hrs by propidium iodide staining-based flow cytometry (reference value: 0.10 +/- 0.07%); type: functional
A498 [9] = test: Ratio of YC-1 IC50 to compound IC50 for human A498 cells after 48 hrs by MTT assay; type: functional
Mus musculus = test: Toxicity in BALB/cAnN.Cg-Foxn1nu/CrlNarl nude mouse assessed as change in body weight at 30 to 60 mg/kg/day, ip qd administered 5 times a week for 28 days measured every 7 days; type: organism-based; parameters: route intraperitoneal; conditions: in vivo
In short: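 Male nude mice, 18–20 g, 4–6 weeks old, carried subcutaneous A498 xenografts (2 × 10⁶ cells in 0.1 mL PBS). Once nodules reached 100 mm³, mice were randomized, eight per group. They received ip 30 or 60 mg/kg 5 times weekly for 4 weeks, with body weight and tumor size recorded every 7 days over 28 days.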

A498 [10] = test: Induction of cell cycle arrest at G2/M phase in human A498 cells assessed as increase in CDK1 expression at 0.5 uM after 6 hrs by Western blotting analysis; type: functional, cell-based
In short: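 A498 cells exposed to 0.5 µM for 6, 12, 24, 36 or 48 h, then lysed on ice 30 min and spun 12 000g 20 min. Protein measured by Bradford; 20 µg per lane run on 10% SDS-PAGE, transferred to nitrocellulose, probed for cyclin B1 and CDK1, β-actin as loading control; n = 3 independent experiments.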

[11] = read-out: pLC50 (the source's name) (converted)

**Q.** How did the Activity (A498 [1]) turn out when `OCc1ccc(Cn2c3ccccc3c3oc(CO)cc32)o1` was run?
**A.** The Activity was 20.3%.

**Q.** What about the Activity (A498 [2]) of the same molecule?
**A.** Its Activity is 21.5%.

**Q.** And the Activity (A498 [3])?
**A.** Its Activity is 5%.

**Q.** What about the Activity (A498 [4]) of the same molecule?
**A.** The Activity was “Active”.

**Q.** What about the Activity (A498 [5]) of the same molecule?
**A.** Its Activity is 39.5%.

**Q.** What about the GI50 (SN12C) of the same molecule?
**A.** The GI50 was > 100 µM.

**Q.** And the CC50 (SN12C; [11])?
**A.** Its CC50 is > 100 µM.

**Q.** What about the TGI (SN12C; read-out: pTGI) of the same molecule?
**A.** Its TGI is > 100 µM.

**Q.** And the GI50 (OVCAR-4)?
**A.** The GI50 was 4.27 µM.

**Q.** And the CC50 (OVCAR-4; [11])?
**A.** Its CC50 is > 100 µM.

**Q.** And the TGI (OVCAR-4; read-out: pTGI)?
**A.** The TGI was > 100 µM.

**Q.** What about the GI50 (IGROV-1) of the same molecule?
**A.** The GI50 was 4.68 µM.

**Q.** And the CC50 (IGROV-1; [11])?
**A.** Its CC50 is > 100 µM.

**Q.** And the TGI (IGROV-1; read-out: pTGI)?
**A.** Its TGI is > 100 µM.

**Q.** And the GI50 (MDA-MB-435)?
**A.** Its GI50 is > 100 µM.

**Q.** What about the CC50 (MDA-MB-435; [11]) of the same molecule?
**A.** Its CC50 is > 100 µM.

**Q.** And the TGI (MDA-MB-435; read-out: pTGI)?
**A.** The TGI was > 100 µM.

**Q.** What about the GI50 (SNB-19) of the same molecule?
**A.** The GI50 was > 100 µM.

**Q.** And the CC50 (SNB-19; [11])?
**A.** The CC50 was > 100 µM.

**Q.** And the TGI (SNB-19; read-out: pTGI)?
**A.** Its TGI is > 100 µM.

**Q.** And the GI50 (SF-539)?
**A.** The GI50 was > 100 µM.

**Q.** What about the CC50 (SF-539; [11]) of the same molecule?
**A.** Its CC50 is > 100 µM.

**Q.** And the TGI (SF-539; read-out: pTGI)?
**A.** Its TGI is > 100 µM.

**Q.** What about the GI50 (HCC 2998) of the same molecule?
**A.** Its GI50 is > 100 µM.

**Q.** What about the CC50 (HCC 2998; [11]) of the same molecule?
**A.** Its CC50 is > 100 µM.

**Q.** What about the TGI (HCC 2998; read-out: pTGI) of the same molecule?
**A.** The TGI was > 100 µM.

**Q.** And the GI50 (NCI-H522)?
**A.** The GI50 was 39.8 µM.

**Q.** What about the CC50 (NCI-H522; [11]) of the same molecule?
**A.** Its CC50 is > 100 µM.

**Q.** What about the TGI (NCI-H522; read-out: pTGI) of the same molecule?
**A.** Its TGI is > 100 µM.

**Q.** What about the GI50 (A549) of the same molecule?
**A.** Its GI50 is 64.6 µM.

**Q.** What about the CC50 (A549; [11]) of the same molecule?
**A.** Its CC50 is > 100 µM.

**Q.** What about the TGI (A549; read-out: pTGI) of the same molecule?
**A.** The TGI was > 100 µM.

**Q.** What about the Activity (A498 [6]) of the same molecule?
**A.** The Activity was 14.33%.

**Q.** What about the Activity (A498 [7]) of the same molecule?
**A.** The Activity was 15.98%.

**Q.** What about the Activity (A498 [8]) of the same molecule?
**A.** The Activity was 12.76%.

**Q.** What about the “Ratio IC50” value (A498 [9]) of the same molecule?
**A.** The value was 1.5.

**Q.** And the Activity (Mus musculus)?
**A.** The Activity was “Non-toxic”.

**Q.** What about the Activity (A498 [10]) of the same molecule?
**A.** The Activity was “Active”.
